Assays:
Plasmodium falciparum [1] = assay: Antimalarial activity against Plasmodium falciparum PH3 infected in human A positive erythrocytes assessed as inhibition of [G-3H]-hypoxanthine uptake after 24 hrs by liquid scintillation counting; assay type: functional, organism-based; details: PH3, 24 h
Plasmodium falciparum [2] = assay: Antimalarial activity against chloroquine-sensitive Plasmodium falciparum 3D7 infected in human A positive erythrocytes assessed as inhibition of [G-3H]-hypoxanthine uptake after 24 hrs by liquid scintillation counting; assay type: functional, organism-based; details: 3D7, 24 h
Plasmodium falciparum [3] = assay: Antimalarial activity against Plasmodium falciparum Dd2 infected in human A positive erythrocytes assessed as inhibition of [G-3H]-hypoxanthine uptake after 24 hrs by liquid scintillation counting; assay type: functional, organism-based; details: Dd2, 24 h
Plasmodium falciparum [4] = assay: Antimalarial activity against chloroquine-resistant Plasmodium falciparum TM6 infected in human A positive erythrocytes assessed as inhibition of [G-3H]-hypoxanthine uptake after 24 hrs by liquid scintillation counting; assay type: functional, organism-based; details: TM6, 24 h
Plasmodium falciparum [5] = assay: Antimalarial activity against chloroquine-resistant Plasmodium falciparum K1 infected in human A positive erythrocytes assessed as inhibition of [G-3H]-hypoxanthine uptake after 24 hrs by liquid scintillation counting; assay type: functional, organism-based; details: K1, 24 h
Plasmodium falciparum [6] = assay: Antimalarial activity against Plasmodium falciparum TM4 infected in human A positive erythrocytes assessed as inhibition of [G-3H]-hypoxanthine uptake after 24 hrs by liquid scintillation counting; assay type: functional, organism-based; details: TM4, 24 h
Plasmodium falciparum [7] = assay: Antimalarial activity against chloroquine-resistant Plasmodium falciparum VS/1 infected in human A positive erythrocytes assessed as inhibition of [G-3H]-hypoxanthine uptake after 24 hrs by liquid scintillation counting; assay type: functional; details: VS/1, 24 h
Plasmodium berghei [8] = assay: Antimalarial activity against blood stage of Plasmodium berghei NK65 infected in po dosed rat assessed as inhibition of parasite growth; assay type: functional
Summary of the method: (§1)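 Blood-stage Plasmodium berghei NK65 infection in rodents. Compounds were given by the route stated in each line. ED50 is the dose in mg/kg giving 50% parasite growth inhibition relative to the untreated blank control. Procedure follows earlier reports.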

Plasmodium berghei [9] = assay: Antimalarial activity against blood stage of Plasmodium berghei NK65 infected in po dosed rat assessed as minimum curative dose; assay type: functional
Summary of the method: (§2)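 Rodents infected with blood-stage Plasmodium berghei NK65 were dosed by the route given in each line. Read-out was the minimum clearance dose (MCD), the lowest dose clearing parasites, reported in mg/kg. Method follows earlier reports.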

[10] = Therapeutic index, ratio of MTD for Sprague-Dawley rat to MCD for blood stage of Plasmodium berghei NK65; details: read-out: TI
Summary of the method: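 MCD (minimum clearance dose) comes from rodents infected with blood-stage P. berghei NK65, dosed orally except artesunate, which was given iv. MTD (maximum tolerated dose) comes from Sprague–Dawley rats. Both are in mg/kg. Therapeutic index is MTD divided by MCD.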

[11] = Acute toxicity in po dosed Sprague-Dawley rat assessed as maximum tolerated dose; assay type: organism-based; details: in vivo
Rattus norvegicus = species: Rattus norvegicus; assay: Ratio of compound MTD to febrifugine MTD in Sprague-Dawley rat; assay type: ADME, organism-based; details: in vivo
Plasmodium berghei [12] = assay: Antimalarial activity against blood stage of Plasmodium berghei NK65 infected in iv dosed rat assessed as inhibition of parasite growth; assay type: functional; summary of the method: as §1
Plasmodium berghei [13] = assay: Antimalarial activity against blood stage of Plasmodium berghei NK65 infected in iv dosed rat assessed as minimum curative dose; assay type: functional; summary of the method: as §2
Plasmodium falciparum [14] = assay: Antimalarial activity against chloroquine-resistant Plasmodium falciparum FVO infected in Aotus monkey assessed as cure rate at 2 mg/kg, po qd for 3 days; assay type: functional
Summary of the method: (§3)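 Aotus monkeys carrying chloroquine-resistant P. falciparum FVO were dosed orally once daily for 3 days at 2, 4, 8 or 16 mg/kg/day. Dosing began the day after parasitemia reached approximately 5,000 organisms per mm³. Cure means parasitemia cleared with no recrudescence. Cure rate is animals cured over total tested.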

Plasmodium falciparum [15] = assay: Antimalarial activity against chloroquine-resistant Plasmodium falciparum FVO infected in Aotus monkey assessed as cure rate at 4 mg/kg, po qd for 3 days; assay type: functional; summary of the method: as §3
Plasmodium falciparum [16] = assay: Antimalarial activity against chloroquine-resistant Plasmodium falciparum FVO infected in Aotus monkey assessed as cure rate at 8 mg/kg, po qd for 3 days; assay type: functional; summary of the method: as §3
Plasmodium falciparum [17] = assay: Antimalarial activity against chloroquine-resistant Plasmodium falciparum FVO infected in Aotus monkey assessed as cure rate at 16 mg/kg, po qd for 3 days; assay type: functional; summary of the method: as §3

Structure (SMILES)	IC50 (Plasmodium falciparum [1])	IC50 (Plasmodium falciparum [2])	IC50 (Plasmodium falciparum [3])	IC50 (Plasmodium falciparum [4])	IC50 (Plasmodium falciparum [5])	IC50 (Plasmodium falciparum [6])	IC50 (Plasmodium falciparum [7])	ED50 (Plasmodium berghei [8])	MCD (Plasmodium berghei [9])	selectivity ratio [10]	MTD [11]	Ratio (Rattus norvegicus)	ED50 (Plasmodium berghei [12])	MCD (Plasmodium berghei [13])	Activity (Plasmodium falciparum [14])	Activity (Plasmodium falciparum [15])	Activity (Plasmodium falciparum [16])	Activity (Plasmodium falciparum [17])
O=C(Cn1cnc2cccc(C(F)(F)F)c2c1=O)[C@@H]1NCC[C@H]1O	3.4 nM	2.6 nM	6.1 nM	2.7 nM	4.8 nM	7.3 nM	11 nM											
OC(c1cc(C(F)(F)F)nc2c(C(F)(F)F)cccc12)C1CCCCN1 (configuration not stated) [MEFLOQUINE]								1.1 mg/kg	9.9 mg/kg	61								
O=C(Cn1cnc2cccc(F)c2c1=O)[C@H]1NCC[C@@H]1O	2.5 nM	5.7 nM	8.1 nM	3.9 nM	5.9 nM	6.2 nM	5.3 nM	1.1 mg/kg	6.3 mg/kg	63	400 mg/kg	> 10						
C[C@H]1[C@H](OC(=O)CCC(=O)O)O[C@@H]2O[C@@]3(C)CC[C@H]4[C@H](C)CC[C@@H]1[C@@]24OO3 [ARTESUNATE]										37			0.55 mg/kg	6.8 mg/kg				
O=C(Cn1cnc2ccccc2c1=O)[C@H]1NCC[C@@H]1O	1.4 nM	2.8 nM	4.5 nM	3.1 nM	3.9 nM	7.9 nM	5.6 nM	1.7 mg/kg	9.9 mg/kg	10	100 mg/kg							
CCO[C@H]1CCN[C@@H]1C(=O)Cn1cnc2cccc(F)c2c1=O	0.18 nM	0.21 nM	0.26 nM	0.17 nM	0.24 nM	0.22 nM	0.25 nM	0.31 mg/kg	1.9 mg/kg	132	250 mg/kg				50%	67%	100%	100%
CCN(CC)Cc1cc(Nc2ccnc3cc(Cl)ccc23)ccc1O	15.9 nM	4.9 nM	9.1 nM	7.5 nM	21.2 nM	15.2 nM	8.7 nM											
O=C(Cn1cnc2cccc(C(F)(F)F)c2c1=O)[C@H]1NCC[C@@H]1O	3.2 nM	2.7 nM	6.3 nM	2.5 nM	4.7 nM	7.4 nM	11.2 nM	0.95 mg/kg	6.7 mg/kg	60	400 mg/kg	> 10						
O=C(Cn1cnc2ccncc2c1=O)[C@H]1NCC[C@@H]1O	1 nM	1.4 nM	2.2 nM	3.4 nM	2.8 nM	3 nM	4.1 nM	1 mg/kg	7.5 mg/kg	47	350 mg/kg	> 10						
O=C(Cn1cnc2cccnc2c1=O)[C@H]1NCC[C@H]1O	11.4 nM	16.3 nM	21.9 nM	13.2 nM	19.8 nM	32.7 nM	28.7 nM											
CC(C)O[C@H]1CCN[C@@H]1C(=O)Cn1cnc2cccc(C(F)(F)F)c2c1=O	0.54 nM	0.36 nM	0.78 nM	0.31 nM	0.61 nM	0.39 nM	0.68 nM	0.23 mg/kg	2.4 mg/kg	104	250 mg/kg							
O=C(Cn1cnc2cccnc2c1=O)[C@H]1NCC[C@@H]1OCc1ccccc1	0.2 nM	0.21 nM	0.17 nM	0.08 nM	0.24 nM	0.33 nM	0.13 nM	0.19 mg/kg	1.7 mg/kg	147	250 mg/kg				25%	71%	80%	100%
O=C(Cn1cnc2cccc(C(F)(F)F)c2c1=O)[C@H]1NCC[C@H]1O	21.2 nM	19.6 nM	31.8 nM	25.6 nM	24.2 nM	51.9 nM	36.5 nM											
O=C(Cn1cnc2cccnc2c1=O)[C@@H]1NCC[C@H]1O	1 nM	1.9 nM	2.4 nM	2 nM	3.3 nM	4 nM	3.7 nM											
O=C(Cn1cnc2cccnc2c1=O)[C@H]1NCC[C@@H]1O	1.1 nM	1.8 nM	2.3 nM	2.1 nM	3.1 nM	4.1 nM	3.6 nM	1.2 mg/kg	7.1 mg/kg	63	450 mg/kg	> 10						
O=C(C[C@@H]1NCCC[C@H]1O)Cn1cnc2ccccc2c1=O [FEBRIFUGINE]			2.1 nM	3.1 nM	2 nM	5.4 nM	4.2 nM	2.3 mg/kg	12 mg/kg	3	35 mg/kg							
CCN(CC)CCCC(C)Nc1ccnc2cc(Cl)ccc12 (configuration not stated) [CHLOROQUINE]								4.5 mg/kg	40 mg/kg									
